In ChEMBL document CHEMBL1157325, “7alpha,20-epoxy-ent-kauranoids from Isodon parvifolius” (J Nat Prod, 2006):

Columns and labels:
Assay type in all cases: functional, cell-based
K562 = experiment: Cytotoxicity against human K562 cells after 72 hrs by SRB assay; settings: K562, 72 h
A549 = experiment: Cytotoxicity against human A549 cells after 72 hrs by SRB assay; settings: A549, 72 h
In short: (§1)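 Adherent tumour cells seeded 24 h before treatment, then exposed continuously to a range of compound concentrations for 72 h. Cells were then fixed and stained with sulforhodamine B to read growth, and IC50 values were derived from the concentration series.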

HT-29 = experiment: Cytotoxicity against human HT29 cells after 72 hrs by SRB assay; settings: HT-29, 72 h; in short: as §1

## C=C1C(=O)[C@]23C[C@H]1CC[C@H]2[C@@]12CO[C@@]3(O)[C@@H](O)[C@@H]1[C@@](C)(CO)CC[C@@H]2O [PARVIFOLINE C]
K562
  IC50: 13.8 µM

## C=C1C(=O)[C@]23[C@H](O)[C@H]1CC[C@H]2[C@@]12CO[C@@]3(O)[C@@H](O)[C@@H]1[C@@](C)(CO)CC[C@@H]2O [PARVIFOLINE D]
A549
  IC50: > 100 µM
K562
  IC50: > 100 µM
HT-29
  IC50: > 100 µM

## C=C1C(=O)[C@]23C[C@H]1[C@@H](O)C=C2[C@@]12CO[C@@]3(O)[C@@H](O)[C@@H]1C(C)(C)CC[C@@H]2O [PARVIFOLINE F]
A549
  IC50: > 100 µM
K562
  IC50: > 100 µM
HT-29
  IC50: > 100 µM

## C=C1[C@@H]2C[C@@H](OC(C)=O)[C@H]3[C@@]45CO[C@@](O)(C(=O)[C@@H]4C(C)(C)CC[C@@H]5OC(C)=O)[C@]3(C2)[C@@H]1OC(C)=O [PARVIFOLINE G]
A549
  IC50: > 100 µM
K562
  IC50: > 100 µM
HT-29
  IC50: > 100 µM

## C=C1C(=O)[C@]23C[C@H]1C[C@H](OC(C)=O)[C@H]2[C@@]12CO[C@@]3(O)[C@@H](O)[C@@H]1C(C)(C)CC[C@@H]2O [PARVIFOLINE H]
A549
  IC50: > 100 µM
K562
  IC50: > 100 µM
HT-29
  IC50: > 100 µM

## C=C1C(=O)[C@]23C[C@H]1C[C@H](O)[C@H]2[C@@]12CO[C@@]3(O)[C@@H](O)[C@@H]1C(C)(C)CC[C@@H]2OC(C)=O [PARVIFOLINE I]
A549
  IC50: > 100 µM
K562
  IC50: > 100 µM
HT-29
  IC50: > 100 µM

## COC[C@H]1C(=O)[C@]23C[C@H]1C[C@H](OC(C)=O)[C@H]2[C@@]12CO[C@@]3(O)[C@@H](O)[C@@H]1C(C)(C)CC[C@@H]2O [PARVIFOLINE J]
A549
  IC50: > 100 µM
K562
  IC50: > 100 µM
HT-29
  IC50: > 100 µM
